From ChEMBL document CHEMBL1124007, “Synthesis and structure-activity relationships of a new series of antiarrhythmic agents: monobasic derivatives of disobutamide” (1988)

Experiments:
Canis familiaris [1] = species: Canis familiaris; test: Mean effective dose required to suppress ventricular ectopic rate in dog greater than or equal to 25% for a minimum duration of 10 min; type: functional; details: Canis lupus familiaris, Cardiac ventricle, read-out: MED
Canis familiaris [2] = species: Canis familiaris; test: Mean effective dose required to suppress ventricular ectopic rate in dog greater than or equal to 25% for a minimum duration of 10 min; Lethal; type: functional; details: Canis lupus familiaris, Cardiac ventricle, read-out: MED
[3] = molecular target: T1, Muscarinic acetylcholine receptor (Rattus norvegicus) (UniProt P08482+P08483+P08485+P08911+P10980); test: Ratio of Muscarinic acetylcholine receptor affinity (IC50) of test compound to that of disopyramide; 1/24; type: protein assay
Canis familiaris [4] = test: Myocardial depression determined by monitoring the maximum rate of rise of left ventricular pressure in dog at 9 mg/kg dose; type: functional, Canis lupus familiaris, Heart left ventricle
Method in brief: (§1)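 Closed-chest anesthetized dogs given compound intravenously at the stated dose; myocardial depression taken as percent decrease in maximum rate of rise of left ventricular pressure (max dP/dt), mean ± standard error of the mean over the dogs tested. ≤25% depression at the mean effective antiarrhythmic dose was deemed acceptable.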

[5] = molecular target: T1, Muscarinic acetylcholine receptor (Rattus norvegicus); test: Ratio of Muscarinic acetylcholine receptor affinity (IC50) of test compound to that of disopyramide; 1/4; type: protein assay
Canis familiaris [6] = species: Canis familiaris; test: Mean effective dose required to suppress ventricular ectopic rate in dog greater than or equal to 25% for a minimum duration of 10 min; Side effects; type: functional, organism-based; details: Canis lupus familiaris; Cardiac ventricle
[7] = molecular target: T1, Muscarinic acetylcholine receptor (Rattus norvegicus); test: (§2) Ratio of Muscarinic acetylcholine receptor affinity (IC50) of test compound to that of disopyramide; type: protein assay
[8] = molecular target: T1, Muscarinic acetylcholine receptor (Rattus norvegicus); test: Ratio of Muscarinic acetylcholine receptor affinity (IC50) of test compound to that of disopyramide; 1/2; type: protein assay
[9] = molecular target: T1, Muscarinic acetylcholine receptor (Rattus norvegicus); test: Ratio of Muscarinic acetylcholine receptor affinity (IC50) of test compound to that of disopyramide; 1/6; type: protein assay
Canis familiaris [10] = test: Myocardial depression determined by monitoring the maximum rate of rise of left ventricular pressure in dog at 3 mg/kg dose; type: functional, Canis lupus familiaris, Heart left ventricle; method in brief: as §1
[11] = molecular target: T1, Muscarinic acetylcholine receptor (Rattus norvegicus); test: Ratio of Muscarinic acetylcholine receptor affinity (IC50) of test compound to that of disopyramide; 1/16; type: protein assay
Canis familiaris [12] = test: Myocardial depression determined by monitoring the maximum rate of rise of left ventricular pressure in dog at 10 mg/kg dose; type: functional, Canis lupus familiaris, Heart left ventricle
[13] = molecular target: T1, Muscarinic acetylcholine receptor (Rattus norvegicus); test: as §2; type: protein assay; remark: listed apart in the source
Method in brief: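 Muscarinic receptor binding by displacement of [³H]QNB, test compound at three to six concentrations in triplicate. IC50 from log probit analysis. Value expressed as IC50(test)/IC50(disopyramide).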

CC(C)N(CCC(CCN1CCCCC1)(C(N)=O)c1ccccc1Cl)C(=O)c1ccccc1 (centres undefined)
minimal effective dose (Canis familiaris [1]): 2 mg/kg
minimal effective dose (Canis familiaris [2]): 5 mg/kg

CC(=O)N(CCC(CCN1CCCCC1)(C(N)=O)c1ccccc1Cl)C(C)C (centres undefined) [BIDISOMIDE]
Ratio [3]: 0.0417
Decrease (Canis familiaris [4]): 20%
minimal effective dose (Canis familiaris [1]): 9 mg/kg

CC(C)N(CCC(CCC1CCCCN1)(C(N)=O)c1ccccc1Cl)C(C)C (centres undefined)
Ratio [5]: 0.25
minimal effective dose (Canis familiaris [1]): 12.5 mg/kg

CC(C)N(CCC1(c2ccccc2Cl)CC2CCCCN2C1=O)C(C)C (centres undefined)
minimal effective dose (Canis familiaris [1]): 3.5 mg/kg
MED (Canis familiaris [6]): Side effects
Ratio [7]: 1
Ratio [8]: 0.5

CC(C)N(CCC1(c2ccccc2)CC2CCCCN2C1=O)C(C)C.Cl (centres undefined)
minimal effective dose (Canis familiaris [1]): 10 mg/kg
Ratio [9]: 0.167

CC(C)N(CCC1(c2ccc(-c3ccccc3)cc2)CC2CCCCN2C1=O)C(C)C (centres undefined)
minimal effective dose (Canis familiaris [1]): 3 mg/kg
Decrease (Canis familiaris [10]): 35%
Ratio [11]: 0.0625

CC(C)N(CCC(C(N)=O)(c1ccccc1)c1ccccn1)C(C)C (centres undefined) [DISOPYRAMIDE]
minimal effective dose (Canis familiaris [1]): 10 mg/kg
Decrease (Canis familiaris [12]): 56%
Ratio [13]: 1
